Converted amounts (≈) assume the structure as drawn. Some results are limits rather than exact numbers.

Results on twelve compounds are retold here after paper PMC6108325 (Bioorganic & medicinal chemistry, 2014).

For one test, the target named is MRSA PK (Staphylococcus aureus, UniProt Q6GG09). Put plainly: MRSA PK enzyme inhibition assay. The test is classed as biochemical, methicillin-resistant Staphylococcus aureus. The conditions noted are these: for fold more potent than 33c: MRSA PK inhibition relative to 33c; for fold decrease in activity compared to 10a: MRSA PK inhibition relative to 10a. The gist of the method: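 His-tagged recombinant MRSA pyruvate kinase construct, prepared as in earlier work. […] IC50 was calculated from a triplicate 15-point titration. Where no IC50 was obtained, % inhibition at the highest concentration tested was reported.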
Sequence of MRSA PK (Q6GG09 whole entry): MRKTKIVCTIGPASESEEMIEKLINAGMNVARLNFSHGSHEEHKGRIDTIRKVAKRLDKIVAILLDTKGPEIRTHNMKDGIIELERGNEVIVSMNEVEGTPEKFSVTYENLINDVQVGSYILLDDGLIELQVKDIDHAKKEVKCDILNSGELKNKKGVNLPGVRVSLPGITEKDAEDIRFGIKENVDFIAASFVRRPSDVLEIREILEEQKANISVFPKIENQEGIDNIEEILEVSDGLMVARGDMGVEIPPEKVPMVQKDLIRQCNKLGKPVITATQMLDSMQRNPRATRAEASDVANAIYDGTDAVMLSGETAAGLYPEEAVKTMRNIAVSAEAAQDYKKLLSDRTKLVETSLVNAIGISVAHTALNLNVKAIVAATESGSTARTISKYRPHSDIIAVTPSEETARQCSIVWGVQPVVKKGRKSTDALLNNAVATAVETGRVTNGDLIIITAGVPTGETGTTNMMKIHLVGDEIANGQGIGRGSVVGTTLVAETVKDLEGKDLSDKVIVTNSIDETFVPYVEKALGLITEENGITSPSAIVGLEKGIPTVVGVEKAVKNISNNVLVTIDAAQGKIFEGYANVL

A further test relates to S. aureus ATCC 29213. The test is described as follows: In vitro susceptibility testing. The class given is cell-based, Staphylococcus aureus.
Another test relates to S. aureus (ATCC29213). Put plainly: MIC in absence and presence of efflux inhibitor verapamil. The class given is cell-based, Staphylococcus aureus.
For the next test, the system named is Wild-type S. aureus LAC. Put plainly: Bacterial killing assay, wild type. The class given is cell-based, Staphylococcus aureus. The conditions noted are these: 1.6 μM, aerobic growth in BHI.
The subject of test [1] is S. aureus LAC Δpyk::Erm^R. Put plainly: Bacterial killing assay, PK-deficient mutant. The conditions noted are these: 1.6 μM. The test is classed as cell-based, Staphylococcus aureus.
In another test the test system is MRSA strain MW2 (USA400). Put plainly: In vitro susceptibility testing. The class given is cell-based, methicillin-resistant Staphylococcus aureus. The conditions noted are these: CAMHB.
[2] abbreviates: Staphylococcus aureus, ATCC29213.
The mark [3] stands for this setting: Staphylococcus aureus, ATCC29213, absence of verapamil.

The term IC50 denotes the point on the concentration scale where inhibition reaches its midpoint. Read a low IC50 as greater potency. For the compound “2-(4-(1H-Indol-2-yl)-3-nitrophenyl)-6-bromo-1H-indole [33d]”, on MRSA PK, the “fold more potent than 33c” value is 2–3 fold. The “% Inhibition of MRSA PK” value at MRSA PK (at 10 μM (Table 4)) came out at 86.2%. At MRSA PK (triplicate 15-point titration), this compound had a concentration for half-maximal inhibition (IC50) of 1.8 nM. As to “5′,6-Dibromo-1-methyl-1H,2′H-2,2′-biindole [12b]”, the “% inhibition at the highest concentration tested” value on MRSA PK (@ 10 μM) was found to be 25% @ 10 μM. By MIC is commonly meant the lowest concentration that inhibits growth of the organism. Take `Brc1ccc2cc(-c3cc4ccc(Br)cc4[nH]3)[nH]c2c1` [10b, 6,6′-Dibromo-1H,1′H-2,2′-biindole]: the figures for the MIC with S. aureus ATCC 29213 (setting [2]) and in the test on S. aureus (ATCC29213) (setting [3]) were 16 µg/mL (≈ 41 µM) and 16 µg/mL, respectively. Compound `Brc1ccc2[nH]c(-c3cc4ccc(Br)cc4[nH]3)cc2c1` [10c, 5,6-Bibromo-1H,1′H-2,2′-biiindole] had a minimal inhibitory concentration (MIC) against S. aureus ATCC 29213 (setting [2]) of 0.3 µg/mL (≈ 0.769 µM). `Clc1ccc2[nH]c(-c3cc4ccc(Br)cc4[nH]3)cc2c1` [10d, 6′-Bromo-5-chloro-1H,1′H-2,2′-biindole] returned an MIC against S. aureus ATCC 29213 (setting [2]) of 0.3 µg/mL (≈ 0.868 µM). Further, the bactericidal effect result in the test on Wild-type S. aureus LAC is “highly bactericidal”; in test [1] (TSB without glucose + 1% sodium pyruvate (TSB-G+P)), “unable to kill”; in test [1] (aerobic growth in BHI), “merely acted statically”. In the test with S. aureus ATCC 29213 (setting [2]), `Fc1ccc2[nH]c(-c3cc4ccc(Br)cc4[nH]3)cc2c1` [10e, 6′-Bromo-5-fluoro-1H,1′H-2,2′-biindole] came in with an MIC of 0.3 µg/mL (≈ 0.911 µM). Regarding `Brc1ccc2[nH]c(-c3cc4cc(Br)ccc4[nH]3)cc2c1` [10i, 5,5′-Bibromo-1H,1′H-2,2′-biindole], in the test with S. aureus ATCC 29213 (setting [2]), the MIC is above 64 µg/mL. For the compound `Brc1cc2cc(-c3cc4cc(Br)c(Br)cc4[nH]3)[nH]c2cc1Br` [10l, 5,5′,6,6′-Tetrabromo-1H,1′H-2,2′-biindole], the minimum inhibitory concentration (MIC) with S. aureus ATCC 29213 (setting [2]), in the test on S. aureus ATCC 29213 (minimum concentration to give >98% inhibition of growth) and in the test with S. aureus (ATCC29213) (setting [3]) was above 64 µg/mL throughout. Besides, the “shift of MIC by verapamil” value in the test on S. aureus (ATCC29213) (absence vs presence of verapamil (200 mg/L)) is “at least fourfold”. On to `Brc1ccc2cc(-c3nc4ccccc4s3)[nH]c2c1` [22a, 2-(6-Bromo-1H-indol-2-yl)benzo[d]thiazole], for which, on MRSA PK, the “fold decrease in activity compared to 10a” value was 5–8 fold. Still for that read-out and setting: the figure for `Brc1ccc2cc(-c3cc4ccccc4o3)[nH]c2c1` [22b, 2-(Benzofuran-2-yl)-6-bromo-1H-indole] is 5–8 fold. On to `COc1cc(-c2cc3ccccc3[nH]2)ccc1-c1cc2ccc(Br)cc2[nH]1` [33e, 2-(4-(1H-Indol-2-yl)-2-methoxyphenyl)-6-bromo-1H-indole], for which the “fold more potent than 33c” value on MRSA PK is on record as 2–3 fold. Take `CN[C@H](CC(C)C)C(=O)N[C@H]1C(=O)N[C@@H](CC(N)=O)C(=O)N[C@H]2C(=O)N[C@H]3C(=O)N[C@H](C(=O)N[C@H](C(=O)O)c4cc(O)cc(O)c4-c4cc3ccc4O)[C@H](O)c3ccc(c(Cl)c3)Oc3cc2cc(c3O[C@@H]2O[C@H](CO)[C@@H](O)[C@H](O)[C@H]2O[C@H]2C[C@](C)(N)[C@H](O)[C@H](C)O2)Oc2ccc(cc2Cl)[C@H]1O` [vancomycin, reference compound]: the MIC in the test with S. aureus (ATCC29213) (setting [2]) is 2 µg/mL; in the test with S. aureus (ATCC29213) (presence of verapamil (200 mg/L)), 2 µg/mL; against MRSA strain MW2 (USA400), 2 µg/mL (≈ 1.38 µM).
